In brackets after ≈: the same amount, converted by molar mass.
Tests used:
[1] = Cytotoxicity against mouse RAW264.7 cells assessed as inhibition of cell viability at 50 uM after 72 hrs by MTT assay; assay type: cell-based; settings: read-out: INH
Pantothenate synthetase = target: T1, Pantothenate synthetase (Mycobacterium tuberculosis, UniProt P9WIL5); assay: Inhibition of Mycobacterium tuberculosis pantothenate synthetase expressed in Escherichia coli BL21 (DE3) by spectrophotometry
T1 sequence (P9WIL5 whole entry): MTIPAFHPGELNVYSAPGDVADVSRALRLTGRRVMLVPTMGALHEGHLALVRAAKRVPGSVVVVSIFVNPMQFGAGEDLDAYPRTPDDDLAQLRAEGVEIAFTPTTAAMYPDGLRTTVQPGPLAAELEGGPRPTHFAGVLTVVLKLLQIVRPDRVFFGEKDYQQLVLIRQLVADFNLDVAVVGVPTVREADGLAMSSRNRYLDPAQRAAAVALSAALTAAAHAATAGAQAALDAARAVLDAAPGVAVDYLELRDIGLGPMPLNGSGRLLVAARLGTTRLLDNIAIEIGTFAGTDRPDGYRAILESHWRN
How it was run: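 Reaction started by adding PS diluted in buffer; absorbance at 340 nm read every 12 s for 120 s. Percent inhibition = 100 × [1 − (compound rate − background rate)/(full reaction rate − background rate)].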

[2] = test system: Mycobacterium tuberculosis; assay: Antimycobacterial activity against Mycobacterium tuberculosis H37Rv ATCC 27294 assessed as growth inhibition after 28 days by agar dilution method; assay type: functional; settings: H37Rv ATCC 27294, 672 h
How it was run: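 Agar dilution in Middlebrook 7H11 with OADC; two-fold dilutions, final 50 to 0.78 µg/mL. Inoculum from fresh 7H11 slants, 1 mg/mL wet weight in 0.05% Tween 80 saline, diluted 10⁻² (~10⁷ cfu/mL); 5 µL spotted per tube. Incubated 37 °C, read at 28 days; MIC = lowest concentration giving complete growth inhibition. Isoniazid, ethambutol, GSK358607A references.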

[3] = target: T2, Pantothenate synthetase (Mycobacterium tuberculosis) (UniProt P9WIL5); assay: Binding affinity to Mycobacterium tuberculosis pantothenate synthetase assessed as melting temperature by differential scanning fluorimetry
T2 sequence (whole entry): T1 sequence (P9WIL5 whole entry)
How it was run: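 Protein–ligand complexes with SYPRO Orange dye heated 25 to 95 °C in 0.1 °C steps; fluorescence tracked to obtain Tm, with shift relative to native protein taken as stabilisation from binding.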

Row | Structure (SMILES) | cytotoxicity at 72 h, 50 µM [1] [%] | IC50 (Pantothenate synthetase) [µM] | MIC [2] [µM] | Tm [3] [°C]
1 | COc1ccccc1C(=O)NNC(=O)c1c(C)nc2ccccn12 | 19 | 8.21 | 19.2 (≈ 6.24 µg/mL) | 
2 | Cc1nc2ccccn2c1C(=O)N/N=C/c1ccc(Br)cc1 |  | 4.43 | 35 (≈ 12.5 µg/mL) | 
3 | CCOc1ccc(NC(=O)c2c(C)nc3ccccn23)cc1 |  | > 25 | 42.2 (≈ 12.5 µg/mL) | 
4 | Cc1nc2ccccn2c1C(=O)NCc1ccccc1 | 24.5 | 2.74 | 23.5 (≈ 6.23 µg/mL) | 
5 | Cc1nc2ccccn2c1C(=O)Nc1ccc(Br)cc1 |  | 6.95 | 37.9 (≈ 12.5 µg/mL) | 
6 | COc1cc(/C=N/NC(=O)c2c(C)nc3ccccn23)cc(OC)c1OC |  | 7.05 | 67.8 (≈ 25 µg/mL) | 
7 | Cc1nc2ccccn2c1C(=O)NNC(=O)c1ccccc1 |  | 3.54 | 42.4 (≈ 12.5 µg/mL) | 
8 | Cc1nc2ccccn2c1C(=O)N/N=C/c1ccc(OCc2ccccc2)cc1 |  | 5.37 | 32.5 (≈ 12.5 µg/mL) | 
9 | COc1ccc(/C=N/NC(=O)c2c(C)nc3ccccn23)cc1 |  | 6.37 | 80.9 (≈ 24.9 µg/mL) | 
10 | Cc1nc2ccccn2c1C(=O)Nc1ccccc1 |  | 12.8 | 188 (≈ 47.2 µg/mL) | 
11 | Cc1nc2ccccn2c1C(=O)NCCc1ccccc1 |  | 5.77 | 89.3 (≈ 24.9 µg/mL) | 
12 | Cc1nc2ccccn2c1C(=O)NNC(=O)C1CCCCC1 | 31.7 | 7.7 | 10.4 (≈ 3.12 µg/mL) | 
13 | Cc1nc2ccccn2c1C(=O)NCc1ccco1 | 20.7 | 2.81 | 24.4 (≈ 6.23 µg/mL) | 
14 | Cc1nc2ccccn2c1C(=O)Nc1ccc(Cl)cc1 |  | 2.6 | 87.4 (≈ 25 µg/mL) | 
15 | Cc1nc2ccccn2c1C(=O)NNC(=O)c1cc([N+](=O)[O-])cc([N+](=O)[O-])c1 | 40.6 | 6.48 | 16.2 (≈ 6.24 µg/mL) | 
16 | Cc1nc2ccccn2c1C(=O)N/N=C/c1ccc([N+](=O)[O-])cc1 |  | > 25 | 38.6 (≈ 12.5 µg/mL) | 
17 | Cc1nc2ccccn2c1C(=O)NC1CCCCC1 |  | 1.99 | 96.9 (≈ 24.9 µg/mL) | 

Row | Structure (SMILES) | cytotoxicity at 72 h, 50 µM [1] [%] | IC50 (Pantothenate synthetase) [µM] | MIC [2] [µM] | Tm [3] [°C]
18 | Cc1nc2ccccn2c1C(=O)NNC(=O)c1ccc(Cl)cc1Cl | 20.1 | 5.13 | 17.2 (≈ 6.25 µg/mL) | 
19 | CC[C@@H](CO)NCCN[C@@H](CC)CO [ETHAMBUTOL] |  | > 25 | 7.64 (≈ 1.56 µg/mL) | 
20 | Cc1nc2ccccn2c1C(=O)NNC(=O)c1ccco1 | 16.8 | 8.93 | 11 (≈ 3.12 µg/mL) | 
21 | Cc1nc2ccccn2c1C(=O)NNC(=O)c1ccc(Oc2ccccc2)cc1 |  | 7.22 | 32.3 (≈ 12.5 µg/mL) | 
22 | Cc1ccc(C(=O)NNC(=O)c2c(C)nc3ccccn23)cc1 |  | 3.35 | 80.9 (≈ 24.9 µg/mL) | 
23 | Cc1ccc(/C=N/NC(=O)c2c(C)nc3ccccn23)cc1 | 16.7 | 7.46 | 21.3 (≈ 6.24 µg/mL) | 
24 | Cc1nc2ccccn2c1C(=O)NNC(=O)c1cccc2ccccc12 | 28.4 | 1.9 | 4.53 (≈ 1.56 µg/mL) | 51
25 | Cc1nc2ccccn2c1C(=O)N/N=C/c1ccc(C(F)(F)F)cc1 | 24.6 | 8.18 | 9.01 (≈ 3.12 µg/mL) | 
26 | Cc1ccc2nc(C)c(C(=O)NCc3cccs3)n2c1 |  | 8.12 | 0.19 (≈ 0.0542 µg/mL) | 
27 | NNC(=O)c1ccncc1 [ISONIAZID] |  | > 25 | 0.72 (≈ 0.0987 µg/mL) | 
28 | Cc1nc2ccccn2c1C(=O)Nc1ccccn1 |  | > 25 | 98.8 (≈ 24.9 µg/mL) | 
29 | Cc1nc2ccccn2c1C(=O)N/N=C/c1ccc(O)cc1 | 19.4 | 7.49 | 21.2 (≈ 6.24 µg/mL) | 
30 | Cc1nc2ccccn2c1C(=O)NNC(=O)c1cccc([N+](=O)[O-])c1 |  | 9.2 | 36.8 (≈ 12.5 µg/mL) | 
31 | Cc1nc2ccccn2c1C(=O)N/N=C/c1ccc(F)cc1 | 20.9 | 3.77 | 21 (≈ 6.23 µg/mL) | 
32 | Cc1nc2ccccn2c1C(=O)Nc1cccc(C(F)(F)F)c1 |  | 7.01 | 78.1 (≈ 24.9 µg/mL) | 
33 | Cc1nc2ccccn2c1C(=O)N/N=C/c1ccccc1 |  | 4.86 | 179 (≈ 49.9 µg/mL) | 
